SR-BI HDL uptake: inhibitors of SR-BI mediated HDL lipid uptake, primary screen, ldlA[mSR-BI] cells, fluorescence, single point. Scavenger receptor class B member 1 (Mus musculus), Q61009. ldlA[mSR-BI] CHO cells, DiI-HDL uptake fluorescence, 3 h. inhibition, % at 12.5 µM. 320,000 tested, 0.96% active. AID 488896, 2010;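 active = mean replicate inhibition of at least 70% and a set share of replicates each scoring 70 or more; inconclusive = meets just one of the two criteria; inactive = fails both criteria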
dFosB act-1: activators of delta FosB homodimer, primary screen, biochemical, fluorescence polarization, TAMRA-CDK5 oligo, single point; 340,000 tested, 0.99% active; AID 493131, 2011; activation, % at 25 µM; Protein FosB (Mus musculus), P13346; purified delta FosB; percent of positive-control signal above neutral wells;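 active = mean activation above about 17%, with every replicate also reaching it, limit read from the data, passing the limit was not always enough; inconclusive = only one of the two conditions met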
NSD2 inh: NSD2 histone methyltransferase inhibitors, primary screen, biochemical, AlphaScreen, single concentration, set 2; Histone-lysine N-methyltransferase NSD2 (Homo sapiens), O96028; 310,000 tested, 0.54% active; inhibition, % at 12.5 µM; NSD2 peptide methylation, 120 min
Target sequence (O96028 whole entry, looked up): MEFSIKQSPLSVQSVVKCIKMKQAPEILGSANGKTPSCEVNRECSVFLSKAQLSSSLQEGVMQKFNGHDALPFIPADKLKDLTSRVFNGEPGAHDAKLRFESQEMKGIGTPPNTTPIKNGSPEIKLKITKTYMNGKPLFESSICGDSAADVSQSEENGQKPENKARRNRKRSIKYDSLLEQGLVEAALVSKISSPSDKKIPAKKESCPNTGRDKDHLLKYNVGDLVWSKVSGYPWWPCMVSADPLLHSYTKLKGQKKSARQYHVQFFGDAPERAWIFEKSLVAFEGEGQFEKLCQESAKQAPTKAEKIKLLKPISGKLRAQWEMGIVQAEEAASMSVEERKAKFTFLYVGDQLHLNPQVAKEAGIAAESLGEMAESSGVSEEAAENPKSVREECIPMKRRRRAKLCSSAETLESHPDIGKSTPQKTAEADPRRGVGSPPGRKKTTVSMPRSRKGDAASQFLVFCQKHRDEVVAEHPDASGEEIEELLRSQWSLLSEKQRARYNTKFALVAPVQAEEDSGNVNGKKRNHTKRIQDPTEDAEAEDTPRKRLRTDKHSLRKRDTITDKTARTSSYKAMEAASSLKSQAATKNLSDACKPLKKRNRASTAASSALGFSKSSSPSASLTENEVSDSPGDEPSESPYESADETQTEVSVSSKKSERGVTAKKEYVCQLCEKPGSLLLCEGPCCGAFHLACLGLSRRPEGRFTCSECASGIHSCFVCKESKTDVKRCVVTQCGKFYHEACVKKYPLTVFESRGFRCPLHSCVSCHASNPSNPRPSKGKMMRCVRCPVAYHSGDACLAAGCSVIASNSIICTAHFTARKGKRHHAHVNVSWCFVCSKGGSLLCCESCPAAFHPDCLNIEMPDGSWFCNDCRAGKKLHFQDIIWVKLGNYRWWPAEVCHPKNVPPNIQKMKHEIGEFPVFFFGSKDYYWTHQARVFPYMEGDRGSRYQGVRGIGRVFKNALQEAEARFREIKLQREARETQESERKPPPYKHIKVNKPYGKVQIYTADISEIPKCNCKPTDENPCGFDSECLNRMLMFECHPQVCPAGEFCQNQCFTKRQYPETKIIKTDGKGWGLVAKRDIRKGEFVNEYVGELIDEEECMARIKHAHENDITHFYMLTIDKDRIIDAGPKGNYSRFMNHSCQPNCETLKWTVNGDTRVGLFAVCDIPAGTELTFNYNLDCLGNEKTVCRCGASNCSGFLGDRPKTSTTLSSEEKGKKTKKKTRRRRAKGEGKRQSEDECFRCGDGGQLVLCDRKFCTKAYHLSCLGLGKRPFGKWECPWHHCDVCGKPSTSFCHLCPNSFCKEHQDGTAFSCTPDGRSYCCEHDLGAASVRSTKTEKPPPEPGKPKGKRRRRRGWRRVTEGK
DYRK1A inh: rat Dyrk1A kinase inhibitors, primary screen, biochemical, single point, plate reader. inhibition, % at 12.5 µM. ADP-Glo luminescence, NFATc1 peptide. 310,000 tested, 0.43% active. Dual specificity tyrosine-phosphorylation-regulated kinase 1A (Rattus norvegicus), Q63470
SR-BI DiI-HDL act: activators of SR-BI mediated DiI-HDL uptake, primary screen, ldlA[mSR-BI] CHO cells, DiI fluorescence. 3 h; 100 = double the neutral-control signal. 320,000 tested, 0.096% active. activation, % at 12.5 µM. AID 504775, 2011;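 active = mean replicate activation of at least 60% and every replicate at or above 60%; inconclusive = mean or all-replicate condition met, but not both; inactive = mean below 60% and not all replicates reaching 60%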
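Material: SR-BI-overexpressing, LDLR-lacking CHO cells; schedule: compound exposure 3 h, 37 °C; reagent: DiI-labelled HDL at 10 µg/mL final; technique: bottom-read fluorescence, 550/595 nm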
CDK5 p35 inh: inhibitors of human CDK5/p35 kinase, primary screen, biochemical, single concentration. Cyclin-dependent kinase 5 (Homo sapiens) + Cyclin-dependent kinase 5 activator 1 (Homo …. Recombinant CDK5/p35, ADP-Glo luminescence, 60 min. inhibition, % at 10 µM. 330,000 tested, 0.01% active. AID 488839, 2010;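 active = highest replicate inhibition of at least 50% and at least 75% of replicates reaching 50%; inconclusive = only one of the two criteria met; inactive = both criteria failed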
DiI quench: DiI fluorescence quenching in cell-free counter-screen; shares compounds with SR-BI HDL uptake; cell-free DiI-HDL fluorescence quenching, 30 min; AC50, µM (titrated, usually from 35 µM); 470 tested, 20% active; AID 540326;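 active = quenching, a falling signal, with AC50 below a set limit tied to the top valid dose, actives reach about 32 µM in these data; inconclusive = no clear call, values can overlap the other calls; inactive = rising signal, and the rest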
dFosB act-2: activators of mouse delta FosB DNA binding, confirmation, biochemical, fluorescence polarization, TAMRA-CDK5 oligo, cherry-picked samples; purified delta FosB; normalised: neutral wells 0, positive control 100; shares compounds with dFosB act-1; 2,400 tested, under 10 active; AID 588690, 2011; activation, % at 24.9 µM;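 active = highest replicate activation at or above 34% and every replicate reaching that threshold; inconclusive = meets only one of the two criteria; inactive = meets neither criterion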;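 also: higher polarization means more probe DNA bound by delta FosB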
ADP-Glo artifact: ADP-Glo luciferase interference without Dyrk1A, dose response, artefact control for Dyrk1A inhibitor project, biochemical, luminescence, cherry-pick, set 02; shares compounds with DYRK1A inh; ADP-Glo luciferase artifact assay, no Dyrk1A; AC50, µM (highest dose often 12 µM); 1,300 tested, under 10 active; AID 588348, 2011;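 active = fitted half-maximal dose AC50 no more than ten times the top valid tested dose, with luminescence dropping as dose rises; inconclusive = poor fit, or flat fit with 30 to 70% inhibition; inactive = the rest, signal increases included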
Alpha artifact: AlphaScreen signal interference with preloaded methylated product, dose response, artefact control for NSD2 inhibitor project, biochemical, cherry-picked samples; shares compounds with NSD2 inh; AlphaScreen artifact counterscreen, preloaded methylated H4 peptide; AC35, µM (doses to about 10 µM); 1,500 tested, 9.4% active; AID 1053174, 2014; call rule not given here
Hits are given with their value; 0 = inactive; ? = inconclusive; - = no result shown; + = active, no number. The list is not random: actives were taken first. Their share in the collection is about 2.5%. Rule as the data show it, unless noted: active = inhibition above about 50%; inactive = the rest.

SMILES	SR-BI HDL uptake	dFosB act-1	NSD2 inh	DYRK1A inh	SR-BI DiI-HDL act	CDK5 p35 inh	others
CSc1ncc(Br)c(N2CC2)n1	0	0	0	0	0	0
CC1CN(C(=O)CCC(=O)N2CCC3(CC2)OCCO3)c2cc(Cl)ccc2O1 (configuration not stated)	0	0	0	0	0	0
Cc1cc(/C=C2\C(=O)NC(=O)N(c3ccc(Br)cc3)C2=O)c(C)n1-c1cc(C(=O)O)cc(C(=O)O)c1	0	0	0	0	0	0
CC1=NCCc2c1[nH]c1cc(O)ccc21	0	0	-	79	0	0	ADP-Glo artifact=0
C1=NCCc2c1[nH]c1ccccc21	0	0	0	0	0	0
COc1ccc(N2C(=O)NC(=O)/C(=C\c3ccc([N+](=O)[O-])s3)C2=O)cc1	0	0	51	0	0	0	Alpha artifact=0
CCCCCSc1cc(OC)c(CCNC)cc1OC	0	0	61	0	0	0	Alpha artifact=0
CCn1nc(/C=C/c2ccccc2)nc2c(=O)n(C)c(=O)nc1-2	0	0	+	50	0	0	ADP-Glo artifact=0;Alpha artifact=0
CCN1CCN(C(=O)COc2ccc(S(=O)(=O)N3CCOCC3)cc2C)CC1	0	0	0	0	0	0
COC(=O)C1=C(c2ccc(F)cc2OCc2ccccc2)C[C@@H]2CC[C@H]1N2C(=O)NC1CC1	0	0	-	55	0	0	ADP-Glo artifact=0
Brc1csc(N2CCNCC2)n1	-	-	0	-	-	-
O=C1NC(=O)N(c2ccccc2)C(=O)/C1=C/c1ccoc1	0	0	51	0	0	0	Alpha artifact=0
CCN(CC)P(=O)(NC(=O)c1cccn1C)N(CC)CC	0	0	0	0	0	0
COC(=O)C1=C(c2cccc3c2S(=O)(=O)c2ccccc2-3)C[C@@H]2CC[C@H]1N2C(=O)N1CCc2cc(OC)c(OC)cc2C1	0	0	-	0	0	0
COc1cc(/C=C2/C(=O)NC(=O)N(c3ccccc3)C2=O)ccc1O	0	0	0	0	0	0
COc1cc2c(cc1OC)-c1c3c(cc4c1[C@@H](C2)N(C)CC4)OCO3	0	0	-	66	0	0	ADP-Glo artifact=0
COC(=O)c1nc(-c2ccc3c(n2)C(=O)C(N)=C(OC)C3=O)c(N)c(-c2ccc(OC)c(OC)c2O)c1C	0	0	55	0	0	0	Alpha artifact=0
COc1ccccc1N1CCN(C2CCCN(C(=O)COc3ccccc3Cl)C2)CC1 (configuration not stated)	0	0	0	0	0	0
CNC1(c2ccc(F)cc2)CCCCC1	?	0	0	-	0	0	DiI quench=0
N#CC(C#N)=Cc1ccc(N2CCOCC2)cc1	0	0	-	0	0	0
NC(=S)c1cn(C2OC(CO)C(O)C2O)c2ncnc(N)c12 (configuration not stated)	0	0	-	95	0	0	ADP-Glo artifact=0
O=c1[nH]c(=S)[nH]c(O)c1N=Nc1ccc(S(=O)(=O)N2CCc3ccccc32)cc1	0	29	0	0	0	0	dFosB act-2=0
CCOc1ccc(C2C(C#N)=C(N)Oc3c2c(=O)oc2ccccc32)cc1 (configuration not stated)	0	21	0	0	0	0	dFosB act-2=0
NC(Cc1ccc(Cl)cc1)c1csc(Nc2ccccn2)n1 (configuration not stated)	-	-	0	-	-	-
CCC(C)C1NC(=O)C(NC(=O)C(CC(C)C)N(C)C(=O)C2CCCN2C(=O)C(C)O)C(C)OC(=O)C(Cc2ccc(OC)cc2)N(C)C(=O)C2CCCN2C(=O)C(CC(C)C)NC(=O)[C@H](C)C(=O)[C@H](C(C)C)OC(=O)CC1O (some centres not stated)	0	0	0	0	0	0
SMILES	SR-BI HDL uptake	dFosB act-1	NSD2 inh	DYRK1A inh	SR-BI DiI-HDL act	CDK5 p35 inh	others
O=C(O)C1CC2(Cl)C(Cl)=C(Cl)C1(Cl)C2(Cl)Cl (configuration not stated)	0	0	0	0	0	0
Cc1cc(/C=C2\C(=O)NC(=O)N(c3cccc(F)c3)C2=O)c(C)n1-c1cc(C(=O)O)cc(C(=O)O)c1	0	0	81	0	0	0	Alpha artifact=0
O=C1CN=C(c2ccccc2)c2oc3ccc(Br)cc3c2N1	0	30	0	0	0	0	dFosB act-2=0
O=c1[nH]c(=O)n(-c2ccccc2)c(O)c1/C=C1/C(c2ccccc2)=Nc2ccccc21	0	0	0	61	0	0	ADP-Glo artifact=0
O=c1[nH]c(=S)[nH]c(O)c1N=Nc1ccc(SC(F)F)cc1	0	0	0	0	0	0
COc1ccc2c3c([nH]c2c1)C(C)=NCC3	0	0	-	86	0	0	ADP-Glo artifact=0
CN(C)CCN(C(=O)COc1ccc(Cl)cc1)c1nc2cc3c(cc2s1)OCO3	0	24	0	0	0	0	dFosB act-2=0
CC(=O)C1C(N2CC2)CC2C3CC=C4CC(O)CCC4(C)C3CCC21C (configuration not stated)	0	36	0	-	0	0	dFosB act-2=0
COc1ccc(OCC(=O)N2CCN(Cc3ccc4c(c3)OCO4)CC2)cc1	0	0	0	0	0	0
COc1ccc2c(c1)[nH]c1c(C)nccc12	0	0	-	0	0	0
Cc1sc2ncnc(N3CCC(C(=O)Nc4ccc(C#N)c(Cl)c4)CC3)c2c1C	0	32	0	-	0	0	dFosB act-2=0
OC1(c2ccc(F)cc2)CCNC1 (configuration not stated)	0	0	0	0	0	0
O=C1CN=C(c2ccc(Br)cc2)c2oc3ccccc3c2N1	0	0	0	0	0	0
N#C/C(=C\c1ccc(O)cc1)C(=O)O (tested in a mixture with another compound)	0	0	-	79	0	0	ADP-Glo artifact=0

Assay outcomes as filed in PubChem.
